Assay outcomes from PubChem.
Sampled rows, rich in hits. Any-hit rate of the full collection: about 1.7%.
CSC inhib – cancer stem cell inhibition | inhibition, % at 7.5 µM | 300,000 tested, 1.1% active | AID 2717 | cancer stem cell-like cells viability, luminescence; in the data active = inhibition above about 75%; tested in HMLE shEcad cells
Rtt109 HAT inh – C. albicans Rtt109 histone acetyltransferase inhibition | Q5AAJ8 | purified Rtt109/Vps75, ThioGlo CoA-SH fluorescence, 4 h | inhibition, % at 34.9 µM | 330,000 tested, 0.16% active;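 active = inhibition of at least 50% in every replicate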
Target sequence (Q5AAJ8 whole entry, looked up): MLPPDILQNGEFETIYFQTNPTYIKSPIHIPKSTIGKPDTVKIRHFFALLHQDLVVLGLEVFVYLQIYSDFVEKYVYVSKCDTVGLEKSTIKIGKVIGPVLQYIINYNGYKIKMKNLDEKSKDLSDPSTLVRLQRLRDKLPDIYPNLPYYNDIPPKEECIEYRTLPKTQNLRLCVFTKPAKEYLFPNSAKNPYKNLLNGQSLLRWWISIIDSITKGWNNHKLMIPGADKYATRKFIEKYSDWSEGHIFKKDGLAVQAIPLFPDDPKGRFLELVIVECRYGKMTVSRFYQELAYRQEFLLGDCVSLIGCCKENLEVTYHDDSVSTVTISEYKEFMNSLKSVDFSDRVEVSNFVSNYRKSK
FN deposition inh – fibronectin deposition inhibition; AID 743247; 350,000 tested, 0.086% active; inhibition, % at 12.6 µM; AH1F fibroblasts, Alexa488-fibronectin deposition fluorescence, overnight;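 active = mean inhibition across replicates of 30% or more, regardless of how many single replicates reach that level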;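 also: positive control wells lacked labelled fibronectin entirely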
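Material – AH1F fibroblast monolayer, labelled fibronectin deposition · Reagent – labelled fibronectin 24 nM · Timing – 1 h adhesion, overnight exposure · Measured by – fluorescence at 485 nm excitation, 525 nm emission · Read-out – inhibition of fibronectin deposition signal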
SKKanGAS inh – SKKanGAS growth inhibition. 300,000 tested, 1.3% active. S. pyogenes SKKanGAS, kanamycin growth, BacTiter-Glo, 6 h. inhibition, % at 7.5 µM;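 active = mean replicate score, as percent of positive control median, at least 50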;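 also: strain carries kanamycin resistance gene driven by streptokinase promoter and grows in 40 µg/ml kanamycin; loss of luminescence reflects streptokinase promoter inhibition or plain growth inhibition; 0% = median of DMSO wells and 100% = positive control at its reference dose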
PglD inh – blocks C. jejuni PglD acetyltransferase activity | 360,000 tested, 0.098% active | AID 602405 | inhibition, % at 12.5 µM | purified PglD enzyme, DTNB colorimetric CoA detection; in the data active = inhibition above about 16%, passing the limit was not always enough
PfHsp90 yeast 2 – growth inhibition of yeast expressing Plasmodium Hsp90; 310,000 tested, 0.32% active; AID 504621; inhibition, % at 9.4 µM; S. cerevisiae expressing PfHsp90, BacTiter-Glo ATP, 48 h; yeast lacking PDR1 and PDR3 efflux regulators;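 active = every replicate shows inhibition above about 80%, whatever the replicate mean, limit read from the data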;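 also: 0% = DMSO neutral controls and 100% = 20 µM radicicol positive controls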
* = called active by the depositor.

For C=C(C)C(O)Cc1c(OC)ccc(C(=O)/C=C/c2ccc(O)cc2)c1O (centres undefined) the results were Rtt109 HAT inh 10.3, PglD inh -2.1 and PfHsp90 yeast 2 13.8.
CNC[C@@H]1Oc2ccc(NC(=O)c3ccncc3)cc2CC(=O)N([C@H](C)CO)C[C@@H]1C was read as FN deposition inh 0.0 and PglD inh -1.8.
FC(F)(F)c1cnc(-c2cnc(-c3ccccn3)nc2)c(Cl)c1 was read as CSC inhib -2.6, Rtt109 HAT inh -2.8, FN deposition inh 1.6, SKKanGAS inh 55.5*, PglD inh 5.0 and PfHsp90 yeast 2 -35.0.
For CCCC1CCC(c2ccc(C(N)=O)cc2)CC1 (centres undefined) the results were CSC inhib -2.4, Rtt109 HAT inh -6.8, SKKanGAS inh 1.6, PglD inh -3.1 and PfHsp90 yeast 2 6.3.
Screening CCC(=O)N1[C@@H](CO)[C@@H](c2ccc(-c3ccccc3)cc2)[C@@H]1CNC(=O)COC returned FN deposition inh 19.4 and PglD inh -2.8.
CCCNC(=O)C[C@@H]1CC[C@@H]2[C@H](COC[C@H](O)CN2C(=O)c2cccnc2)O1 was read as FN deposition inh -7.0 and PglD inh -3.3.
`O=C(c1cccc(F)c1)N1CCCCN2[C@H](CO)[C@H](c3ccc(/C=C/c4ccccc4)cc3)[C@H]2C1` gave PglD inh 2.5.
Screening CCC(C(=O)OCC(=O)Nc1cc(Cl)cc(Cl)c1)c1ccccc1 (centres undefined) returned CSC inhib 8.9, Rtt109 HAT inh -8.5, FN deposition inh 1.2, SKKanGAS inh 52.7*, PglD inh -1.5 and PfHsp90 yeast 2 3.5.
For CC(=NNC(=S)Nc1ccccc1)c1ccccn1 the results were FN deposition inh 5.7.
`CCCNC(=O)N1C[C@@H](C)[C@H](OC)CN(C)C(=O)c2ccc(NS(=O)(=O)CC(F)(F)F)cc2OC[C@@H]1C` gave FN deposition inh -18.4 and PglD inh -2.2.
Screening Cn1nnnc1Sc1ncnc2scc(-c3cc4ccccc4o3)c12 returned CSC inhib 115.3*, Rtt109 HAT inh 3.9, FN deposition inh 11.8, PglD inh -2.2 and PfHsp90 yeast 2 -6.4.
`Cc1ccc(S(=O)(=O)Nc2ccccc2C(=O)Nc2nc(-c3ccc(F)cc3)cs2)cc1` gave CSC inhib 0.1, Rtt109 HAT inh -1.2, FN deposition inh -0.4, SKKanGAS inh 105.6*, PglD inh 1.5 and PfHsp90 yeast 2 inconclusive.
For CC(C)Oc1ccc(C(=O)Nc2nc3ccccc3[nH]2)cc1 the results were CSC inhib 42.0, Rtt109 HAT inh -15.4, FN deposition inh -10.6, SKKanGAS inh 55.5*, PglD inh -3.5 and PfHsp90 yeast 2 51.6.
For CCCN1C[C@H](C)[C@H](OC)CN(C)C(=O)c2ccc(NC(=O)C3CCC3)cc2OC[C@H]1C the results were FN deposition inh -1.9 and PglD inh -2.6.
N=C1S/C(=C\c2cccc3ccccc23)C(=O)N1c1ccc(F)cc1 was read as CSC inhib 97.2*, Rtt109 HAT inh -1.1, SKKanGAS inh 55.9* and PfHsp90 yeast 2 -42.1.
For CCCc1cc(C(=O)Cc2ccc(F)cc2)c(O)cc1O the results were CSC inhib 81.9*, Rtt109 HAT inh 9.5, SKKanGAS inh 34.7, PglD inh -0.1 and PfHsp90 yeast 2 3.9.
For O=C(NCc1cccs1)c1nc2c(nnn2Cc2ccccc2Cl)c(=O)[nH]1 the results were CSC inhib 110.8*, Rtt109 HAT inh -16.8, SKKanGAS inh 18.9, PglD inh 5.2 and PfHsp90 yeast 2 -20.3.
Cc1cccc(CN2C(=O)/C(=C\c3ccc(C(=O)NCCCN4CCN(C)CC4)cc3)Oc3ccccc32)c1 was read as CSC inhib 104.6*, Rtt109 HAT inh 0.5, FN deposition inh 6.6, SKKanGAS inh 10.7, PglD inh 1.8 and PfHsp90 yeast 2 53.2.
`CCn1cc(C(=O)NCc2ccc3c(c2)OCO3)c(=O)c2cc(F)c(N3CCN(C(=O)c4ccco4)CC3)cc21` gave CSC inhib 25.8, Rtt109 HAT inh 8.8, SKKanGAS inh 53.5* and PfHsp90 yeast 2 -40.7.
Screening COc1ccc(C(=O)Nc2cccc(-c3ccc(N4CCOCC4)nn3)c2)cc1 returned Rtt109 HAT inh -15.8, FN deposition inh -2.3, SKKanGAS inh 52.5* and PglD inh 5.5.
